Converted amounts (≈) assume the structure as drawn.
How the values were obtained:
[1] = tested on: Mycobacterium tuberculosis; assay: Antituberculosis activity against Mycobacterium tuberculosis H37Rv under aerobic conditions by microplate alamar blue assay; assay type: functional
[2] = Metabolic stability in CD1 mouse liver microsomes at 1 uM measured as compound remaining after 1 hr by LC/MS/MS analysis; assay type: ADME, Microsome; details: read-out: Stability
[3] = Metabolic stability in human liver microsomes at 1 uM measured as compound remaining after 1 hr by LC/MS/MS analysis; assay type: ADME, Microsome; details: read-out: Stability
[4] = tested on: Mycobacterium tuberculosis; assay: Antituberculosis activity against Mycobacterium tuberculosis H37Rv under anaerobic conditions by fluorescence based low-oxygen-recovery assay; assay type: functional
[5] = Aqueous solubility of the compound in water at pH 7 by HPLC analysis; assay type: physicochemical
Summary of the method: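 Solubility measured in water at pH 7 and 20 °C, quantified by HPLC.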

[6] = Stability of the compound in antimycobacterial activity assay condition assessed as parent compound level; assay type: ADME
[7] = tested on: Mycobacterium tuberculosis; assay: Antituberculosis activity against Mycobacterium tuberculosis H37Rv infected in BALB/c mouse acute infection model assessed as fold reduction in bacterial CFU in lungs at 100 mg/kg, po administered for 5 days a week for 3 weeks beginning on day 11 postinfection relative to PA-824; assay type: functional
Summary of the method: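 Mice with acute M. tb infection dosed orally at 100 mg/kg daily, 5 days each week, standard 3 week assay. Lung CFUs counted. Value is the fold CFU decrease for the compound divided by the fold CFU decrease for the internal reference standard run in the same experiment.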

[8] = tested on: Mycobacterium tuberculosis; assay: Antituberculosis activity against Mycobacterium tuberculosis H37Rv infected in BALB/c mouse chronic infection model assessed as fold reduction in bacterial CFU in lungs at 100 mg/kg, po administered for 5 days a week for 3 weeks beginning on day 70 postinfection relative to OPC-67683; assay type: functional
Summary of the method: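 Chronic M. tb infection model with dosing starting ~70 days post infection, once bacteria are in a plateau phase of growth. Oral 100 mg/kg daily, 5 days/week, 3 weeks. Lung CFUs counted. Value is the fold CFU reduction for the compound relative to the fold reduction for the reference agent.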

[9] = Half life in the lung of CD1 mouse at 40 mg/kg, po; assay type: ADME, organism-based; set-up: dose 40 mg/kg, route oral
Summary of the method: (§1)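 Mice given a single oral dose of 40 mg/kg; drug levels followed over time in plasma and lung tissue to derive half-life, Cmax and AUC for each matrix.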

[10] = AUC (0 to infinity) in plasma of CD1 mouse at 40 mg/kg, po; assay type: ADME, organism-based; set-up: time infinity, dose 40 mg/kg, route oral; summary of the method: as §1
[11] = Ratio of AUC (0 to infinity) in lung of CD1 mouse to AUC (0 to infinity) in plasma of CD1 mouse at 40 mg/kg, po; assay type: ADME, organism-based; set-up: dose 40 mg/kg, route oral; details: read-out: Ratio AUC
[12] = Half life in plasma of CD1 mouse at 40 mg/kg, po; assay type: ADME, organism-based; set-up: dose 40 mg/kg, route oral
[13] = Cmax in lung of CD1 mouse at 40 mg/kg, po; assay type: ADME, organism-based; set-up: dose 40 mg/kg, route oral; summary of the method: as §1
[14] = AUC (0 to infinity) in lung of CD1 mouse at 40 mg/kg, po; assay type: ADME, organism-based; set-up: time infinity, dose 40 mg/kg, route oral; summary of the method: as §1
[15] = Cmax in plasma of CD1 mouse at 40 mg/kg, po; assay type: ADME, organism-based; set-up: dose 40 mg/kg, route oral; summary of the method: as §1

Structure (SMILES)	MIC [1]	remaining at 1 h, 1 µM [2]	remaining at 1 h, 1 µM [3]	MIC [4]	solubility [5]	Stability [6]	fold change (FC) [7]	fold change (FC) [8]	half-life [9]	AUC(0-inf) [10]	Kp [11]	half-life [12]	Cmax [13]	AUC(0-inf) [14]	Cmax [15]
CC(O[C@@H]1COc2nc([N+](=O)[O-])cn2C1)c1ccc(OC(F)(F)F)cc1 (mixture of isomers)	0.6 µM	75%	73%	7.7 µM											
O=[N+]([O-])c1cn2c(n1)OC[C@@H](Oc1cc(-c3ccc(OC(F)(F)F)cc3)ccn1)C2	5.1 µM (≈ 2.15 µg/mL)			87 µM (≈ 36.7 µg/mL)	0.13 µg/mL (≈ 0.308 µM)	< 50%									
O=[N+]([O-])c1cn2c(n1)OC[C@@H](OCc1ccc(C(F)(F)F)cn1)C2	1.5 µM (≈ 0.516 µg/mL)			22 µM (≈ 7.57 µg/mL)	188 µg/mL (≈ 546 µM)										
O=[N+]([O-])c1cn2c(n1)OC[C@@H](OCc1ccc(C(F)(F)F)nc1)C2	3 µM (≈ 1.03 µg/mL)			50 µM (≈ 17.2 µg/mL)	68 µg/mL (≈ 198 µM)										
O=[N+]([O-])c1cn2c(n1)OC[C@@H](OCc1ccc(OCc3ccccc3)cc1)C2	0.025 µM (≈ 0.00953 µg/mL)	44%	59%	1.3 µM (≈ 0.496 µg/mL)	0.76 µg/mL (≈ 1.99 µM)										
O=[N+]([O-])c1cn2c(n1)OC[C@@H](OCCCc1ccc(-c3ccc(C(F)(F)F)cc3)cc1)C2	0.043 µM (≈ 0.0192 µg/mL)	81%	73%	> 128 µM			0.05								
O=[N+]([O-])c1cn2c(n1)OC[C@@H](Oc1ccnc(-c3ccc(OC(F)(F)F)cc3)c1)C2	0.3 µM (≈ 0.127 µg/mL)			2.6 µM (≈ 1.1 µg/mL)	0.53 µg/mL (≈ 1.25 µM)										
O=[N+]([O-])c1cn2c(n1)OC[C@@H](Oc1ncc(-c3ccc(OC(F)(F)F)cc3)cn1)C2	0.22 µM (≈ 0.0931 µg/mL)	95%	88%	5.2 µM (≈ 2.2 µg/mL)	1.7 µg/mL (≈ 4.02 µM)										
O=[N+]([O-])c1cn2c(n1)OC[C@@H](OCc1ccc(-c3ccc(OC(F)(F)F)cc3)cc1)C2								0.86	12.8 h						
O=[N+]([O-])c1cn2c(n1)OC[C@@H](OCCCC#Cc1ccc(-c3ccc(OC(F)(F)F)cc3)cc1)C2	0.055 µM (≈ 0.0268 µg/mL)			> 128 µM		Unstable									
O=[N+]([O-])c1cn2c(n1)OC[C@@H](Oc1ccc(-c3ccc(OC(F)(F)F)cc3)cn1)C2	0.39 µM (≈ 0.165 µg/mL)	93%	96%	12 µM (≈ 5.07 µg/mL)	0.24 µg/mL (≈ 0.568 µM)		0.17								
O=[N+]([O-])c1cn2c(n1)OC[C@@H](Oc1ccc(-c3ccc(OC(F)(F)F)cc3)cc1)C2	0.09 µM (≈ 0.0379 µg/mL)			1.1 µM (≈ 0.463 µg/mL)	0.33 µg/mL (≈ 0.783 µM)		8.1		15.3 h	102000 ng·h/mL	3.4	37.9 h	15800 ng/mL	347000 ng·h/mL	1860 ng/mL
O=[N+]([O-])c1cn2c(n1)OC[C@@H](OCCOc1ccc(C(F)(F)F)nc1)C2	0.79 µM (≈ 0.296 µg/mL)			59 µM (≈ 22.1 µg/mL)	58 µg/mL (≈ 155 µM)										
O=[N+]([O-])c1cn2c(n1)OC[C@@H](Oc1cccc(-c3ccc(OC(F)(F)F)cc3)n1)C2	0.24 µM (≈ 0.101 µg/mL)			3.3 µM (≈ 1.39 µg/mL)	0.12 µg/mL (≈ 0.284 µM)										
O=[N+]([O-])c1cn2c(n1)OC[C@@H](OC/C=C/c1ccc(-c3ccc(OC(F)(F)F)cc3)cc1)C2		95%	100%	> 128 µM	0.5 µg/mL (≈ 1.08 µM)		2								
O=[N+]([O-])c1cn2c(n1)OC[C@@H](OCCCC#Cc1ccc(OC(F)(F)F)cc1)C2	0.05 µM (≈ 0.0206 µg/mL)	24%	69%	1.9 µM (≈ 0.782 µg/mL)	0.09 µg/mL (≈ 0.219 µM)	< 50%	4.9		1.4 h	12600 ng·h/mL	0.6	1.6 h	2720 ng/mL	7570 ng·h/mL	2540 ng/mL
O=[N+]([O-])c1cn2c(n1)OC[C@@H](OCC#Cc1ccc(-c3ccc(OC(F)(F)F)cc3)cc1)C2		85%	93%		0.07 µg/mL (≈ 0.152 µM)		89	1.6	12.3 h	10000 ng·h/mL	1.4	7.5 h	760 ng/mL	13600 ng·h/mL	570 ng/mL
O=[N+]([O-])c1cn2c(n1)OC[C@@H](OCCCc1ccc(-c3ccc(OC(F)(F)F)cc3)cc1)C2	0.15 µM (≈ 0.0695 µg/mL)	91%	88%	3.8 µM (≈ 1.76 µg/mL)	1.7 µg/mL (≈ 3.67 µM)		1.5	0.025		13300 ng·h/mL	2.2	4.4 h	10100 ng/mL	29500 ng·h/mL	990 ng/mL
